Laboratory results as given in ChEMBL document CHEMBL1144689, “Antileukemic activity of genistein, a major isoflavone present in soy products” (J Nat Prod, 2008).
Calls of active or inactive are those of the source. The rule behind the calls is not given here.

Tests used:
L1210 [1] = assay: Antileukemic activity against mouse L1210 cells at 2 uM after 24 hrs by clonogenic assay; format: functional
Procedure, shortened: (§1)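 Murine L1210 cells cultured in RPMI-1640 with 5% heat-inactivated FCS and 6 µM 2-mercaptoethanol. Log-phase cells at 2 × 10^4 cells/mL exposed to 1–20 µM for 12, 24 or 48 h, then drug removed by centrifugation. 100 cells plated in 0.45% soft agar with 10% serum. Colonies >50 cells counted at day 7. Result as % relative to untreated control. Triplicate, three repeats, mean ± SEM.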

L1210 [2] = assay: Antileukemic activity against mouse L1210 cells at 2 uM after 48 hrs by clonogenic assay; format: functional; procedure, shortened: as §1
L1210 [3] = assay: Antileukemic activity against mouse L1210 cells at 5 uM after 12 hrs by clonogenic assay; format: functional; procedure, shortened: as §1
L1210 [4] = assay: Antileukemic activity against mouse L1210 cells at 5 uM after 24 hrs by clonogenic assay; format: functional; procedure, shortened: as §1
L1210 [5] = assay: Antileukemic activity against mouse L1210 cells at 5 uM after 48 hrs by clonogenic assay; format: functional; procedure, shortened: as §1
L1210 [6] = assay: Antileukemic activity against mouse L1210 cells at 10 uM after 12 hrs by clonogenic assay; format: functional; procedure, shortened: as §1
L1210 [7] = assay: Antileukemic activity against mouse L1210 cells at 10 uM after 24 hrs by clonogenic assay; format: functional; procedure, shortened: as §1
L1210 [8] = assay: Antileukemic activity against mouse L1210 cells at 10 uM after 48 hrs by clonogenic assay; format: functional; procedure, shortened: as §1
L1210 [9] = assay: Antileukemic activity against mouse L1210 cells at 20 uM after 12 hrs by clonogenic assay; format: functional; procedure, shortened: as §1
L1210 [10] = assay: Antileukemic activity against mouse L1210 cells at 20 uM after 24 hrs by clonogenic assay; format: functional; procedure, shortened: as §1
L1210 [11] = assay: Antileukemic activity against mouse L1210 cells at 20 uM after 48 hrs by clonogenic assay; format: functional; procedure, shortened: as §1
L1210 [12] = assay: Growth inhibition of mouse L1210 cells after 24 hrs; format: functional
Procedure, shortened: (§2)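 For L1210 (RPMI-1640, 5% heat-inactivated FCS, 6 µM 2-mercaptoethanol), log-phase cultures at 2 × 10^4 cells/mL were given 1–20 µM for 12, 24 or 48 h. Coulter particle counter counts were expressed as % growth inhibition versus untreated control. IG50 was taken at 24 h. Triplicate, three repeats, mean ± SEM.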

L1210 [13] = assay: Antileukemic activity against mouse L1210 cells after 24 hrs by clonogenic assay; format: functional; settings: L1210, 24 h, read-out: LC50 (the source's name)
Procedure, shortened: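 Murine L1210 grown in RPMI-1640 with 5% heat-inactivated FCS and 6 µM 2-mercaptoethanol. Log-phase cells at 2 × 10^4 cells/mL exposed to 1–20 µM for 24 h. Drug removed by centrifugation. 100 cells plated in 0.45% soft agar with 10% serum for 7 days, and colonies (>50 cells) counted. Loss is relative to untreated control. Triplicates, three experiments, mean ± SEM.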

HL-60 [14] = assay: Growth inhibition of human HL60 cells at 5 uM after 48 hrs; format: functional; settings: HL-60, 48 h, read-out: GI
Procedure, shortened: (§3)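 Human leukemic cells (RPMI-1640, 10% heat-inactivated FBS), log phase, seeded at 2 × 10^4 cells/mL. Exposed to 1, 2, 5, 10 or 20 µM (DMSO stock). Cell number counted with a Coulter particle counter at 48 h. Growth inhibition as % of untreated control. IG50 is the concentration giving 50% inhibition. Triplicate, three repeats, mean ± SEM.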

MOLT-3 = assay: Growth inhibition of human MOLT3 cells at 2 uM after 48 hrs; format: functional; settings: MOLT-3, 48 h, read-out: GI; procedure, shortened: as §3
L1210 [15] = assay: Antileukemic activity against mouse L1210 cells at 1 uM after 24 hrs by clonogenic assay; format: functional; procedure, shortened: as §1
L1210 [16] = assay: Growth inhibition of mouse L1210 cells at 20 uM after 24 hrs; format: functional; settings: L1210, 24 h, read-out: GI; procedure, shortened: as §2
L1210 [17] = assay: Growth inhibition of mouse L1210 cells at 20 uM after 48 hrs; format: functional; settings: L1210, 48 h, read-out: GI; procedure, shortened: as §2
[18] = Elimination half life in human plasma; format: ADME, organism-based
Plasma = assay: Drug concentration in human plasma; format: ADME, cell-free; settings: read-out: Drug uptake
Raji = assay: Growth inhibition of human Raji cells at 5 uM after 48 hrs; format: functional; settings: read-out: GI; procedure, shortened: as §3
[19] = Growth inhibition of human KG1a cells at 5 uM after 48 hrs; format: functional; settings: KG-1a; procedure, shortened: as §3
HL-60 [20] = assay: Induction of p57KIP2 re-expression in human HL60 cellular RNA at 1 to 20 uM after 48 hrs by RT-PCR; format: functional, cell-based
Procedure, shortened: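 HL-60 cells treated 48 h with 1–20 µM. p57KIP2 transcript detected by RT-PCR against 18S rRNA reference, with cycles set in the exponential phase. Products resolved on 2% agarose with ethidium bromide staining. Repeated twice.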

L1210 [21] = assay: Induction of p15CDKN2B re-expression in mouse L1210 cells at 1 to 20 uM after 24 hrs by RT-PCR; format: functional, cell-based
Procedure, shortened: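 Murine L1210 cells exposed to 1–20 µM for 24 h. RNA analysed by RT-PCR for p15CDKN2B, with 18S rRNA as reference. Cycle number set within the exponential phase. Products run on 2% agarose and stained with ethidium bromide. Repeated twice.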

Mus musculus = species: Mus musculus; assay: Toxicity in mouse L1210 cells transplanted CD2F1 mouse assessed as increase in survival time at 0.5% treated with diet for 10 days; format: organism-based; settings: in vivo, po, 240 h
Procedure, shortened: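 Male CD2F1 mice, 24–28 g, n = 11 per group, on a 2016 diet with or without 0.5% supplement, adapted over 10 days. Then injected i.v. with 10^4 L1210 cells (0.1 mL), passaged weekly i.p. as ascites. Diet continued. Survival checked 2–3 times daily and increase in life span calculated. Toxicity assessed by body weight loss.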

[22] = Half life in CD2F1 mouse; format: ADME, organism-based; settings: in vivo

SMILES: O=c1c(-c2ccc(O)cc2)coc2cc(O)cc(O)c12 [GENISTEIN]
- Activity (L1210 [1]): 13%
- Activity (L1210 [2]): 8.9%
- Activity (L1210 [3]): 44%
- Activity (L1210 [4]): 16%
- Activity (L1210 [5]): 32.9%
- Activity (L1210 [6]): 94%
- Activity (L1210 [7]): 63%
- Activity (L1210 [8]): 81.1%
- Activity (L1210 [9]): 100%
- Activity (L1210 [10]): 97%
- Activity (L1210 [11]): 99.7%
- IG50 (L1210 [12]): 18.5 µM
- CC50 (L1210 [13]): 6.5 µM
- inhibition of growth at 5 µM (HL-60 [14]): > 10%
- inhibition of growth at 2 µM (MOLT-3): > 10%
- Activity (L1210 [15]): 6%
- inhibition of growth at 20 µM (L1210 [16]): 66.7%
- inhibition of growth at 20 µM (L1210 [17]): 93.1%
- half-life [18]: 15 h
- concentration (Plasma): 4 µM
- inhibition of growth at 5 µM (Raji): > 10%
- inhibition at 5 µM [19]: > 10%
- Activity (HL-60 [20]): Active
- Activity (L1210 [21]): Active
- Survival (Mus musculus): 187 h
- half-life [22]: < 0.25 h
